Experimental findings from ChEMBL document CHEMBL1157593, “Structure-based design, synthesis, and biological studies of new anticancer norindenoisoquinoline topoisomerase I inhibitors” (2010) are described below.

One assay has as its system OVCAR-3. Nature of the assay: Antiproliferative activity against human OVCAR-3 cells. The assay is classed as functional.
A further assay concerns HCT-116. Nature of the assay: Antiproliferative activity against human HCT116 cells. In kind it is functional.
The test system of another assay is MDA-MB-435. Nature of the assay: Antiproliferative activity against human MDA-MB-435 cells. The assay is classed as functional.
Assay [1] has as its target T1, DNA topoisomerase 1 (Homo sapiens) (UniProt P11387).
T1 sequence (whole entry): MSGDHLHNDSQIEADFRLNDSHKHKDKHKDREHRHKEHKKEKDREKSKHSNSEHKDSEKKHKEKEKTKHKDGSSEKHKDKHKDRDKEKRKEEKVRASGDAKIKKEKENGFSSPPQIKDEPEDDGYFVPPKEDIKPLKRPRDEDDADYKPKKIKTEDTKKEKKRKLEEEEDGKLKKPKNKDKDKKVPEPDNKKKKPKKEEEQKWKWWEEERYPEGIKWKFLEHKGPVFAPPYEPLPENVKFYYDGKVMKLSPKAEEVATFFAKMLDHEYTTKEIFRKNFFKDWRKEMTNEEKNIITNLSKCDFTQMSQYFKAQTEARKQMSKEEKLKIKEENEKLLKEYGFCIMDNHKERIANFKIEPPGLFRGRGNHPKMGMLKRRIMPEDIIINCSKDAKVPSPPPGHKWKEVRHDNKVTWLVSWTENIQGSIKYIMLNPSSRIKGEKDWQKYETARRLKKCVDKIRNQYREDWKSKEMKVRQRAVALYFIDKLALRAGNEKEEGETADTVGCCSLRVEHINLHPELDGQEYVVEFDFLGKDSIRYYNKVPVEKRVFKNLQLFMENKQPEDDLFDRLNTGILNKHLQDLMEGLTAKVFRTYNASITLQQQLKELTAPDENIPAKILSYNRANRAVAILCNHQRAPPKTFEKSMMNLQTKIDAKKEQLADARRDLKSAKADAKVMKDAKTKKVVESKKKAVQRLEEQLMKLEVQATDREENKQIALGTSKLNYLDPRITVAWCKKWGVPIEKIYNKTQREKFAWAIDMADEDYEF
Nature of the assay: Inhibition of human recombinant topoisomerase-1-mediated 117bp DNA oligonucleotide cleavage at 10 uM by PAGE. In short, it runs like this:
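About 2 nM of it is incubated with recombinant Top1 in 10 mM Tris-HCl pH 7.5, 50 mM KCl, 5 mM MgCl2, 0.1 mM EDTA and 15 μg/mL BSA, with compound, for 20 min at 25 °C. Reactions are stopped with 0.5% SDS, run on 20% denaturing PAGE, and cleavage is scored semiquantitatively (0 to ++++) against 1 μM CPT.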

The next assay has as its system UACC-62. Nature of the assay: Antiproliferative activity against human UACC62 cells. The assay is classed as functional.
The test system of the next assay is SN12C. Nature of the assay: Antiproliferative activity against human SN12C cells. The assay is classed as functional.
The subject of the next assay is SF-539. Nature of the assay: Antiproliferative activity against human SF539 cells. In kind it is functional.
For a further assay, the system named is DU-145. Nature of the assay: Antiproliferative activity against human DU145 cells. The assay is classed as functional.
The test system of the next assay is HOP-62. Nature of the assay: Antiproliferative activity against human HOP62 cells. In kind it is functional.
For the next assay, the system named is SR. Nature of the assay: Antiproliferative activity against human SR cells. The assay is classed as functional.
A further assay concerns CCRF-CEM. Nature of the assay: Antiproliferative activity against human CCRF-CEM cells. In kind it is functional.
A further assay relates to NCI-H460. Nature of the assay: Antiproliferative activity against human NCI-H460 cells. In kind it is functional.
For the next assay, the system named is ACHN. Nature of the assay: Antiproliferative activity against human ACHN cells. The assay is classed as functional.
Another assay concerns COLO 205. Nature of the assay: Antiproliferative activity against human COLO205 cells. The assay is classed as functional.
The next assay deals with MCF7. Nature of the assay: Antiproliferative activity against human MCF7 cells. In kind it is functional.
Another assay has as its system RPMI-8226. Nature of the assay: Antiproliferative activity against human RPMI8226 cells. In kind it is functional.
For another assay, the system named is CAKI-1. Nature of the assay: Antiproliferative activity against human Caki1 cells. The assay is classed as functional.
For a further assay, the system named is SF-295. Nature of the assay: Antiproliferative activity against human SF295 cells. The assay is classed as functional.
Another assay deals with IGROV-1. Nature of the assay: Antiproliferative activity against human IGROV1 cells. The assay is classed as functional.
A further assay relates to HCC 2998. Nature of the assay: Antiproliferative activity against human HCC2998 cells. The assay is classed as functional.
The test system of another assay is MOLT-4. Nature of the assay: Antiproliferative activity against human MOLT4 cells. In kind it is functional.
The next assay deals with U-251. Nature of the assay: Antiproliferative activity against human U251 cells. In kind it is functional.

Active and inactive are the calls of the source. The calls are words filed in the database; no cut-off is given here. Some results are limits rather than exact numbers.

A word on the GI50: it is the concentration at which growth is held to half of that of the control.

In the case of `COc1cc2cnc3c(c2cc1OC)Cc1c-3cc2c(c1C)OCO2`, the GI50 in the assay with OVCAR-3 is 5800 nM; with HCT-116, 890 nM; in the assay with MDA-MB-435, over 100000 nM; with UACC-62 it was 700 nM; with SN12C, over 100000 nM; in the assay with SF-539 it was 4600 nM. Further, the concentration for 50% growth inhibition (GI50) in the assay on DU-145 was over 100000 nM; in the assay on HOP-62, 7300 nM. For the same molecule, the inhibition result in assay [1] was “Active”.
On to `COc1cc2cnc3c(c2cc1OC)Cc1c-3cc2c(c1Cn1ccnc1)OCO2`, for which the GI50 in the assay on OVCAR-3 came out at 210 nM; with HCT-116 it was 160 nM; in the assay on SR it was 12 nM; in the assay with CCRF-CEM, 37 nM; in the assay on NCI-H460 it was 130 nM; in the assay on ACHN, 280 nM. Moreover, the GI50 stood at 510 nM in the assay on COLO 205; 210 nM in the assay on UACC-62; 90 nM with MCF7; 41 nM in the assay with RPMI-8226; 290 nM with CAKI-1; 150 nM with SF-295. The GI50 worked out at 120 nM in the assay with IGROV-1; 1100 nM in the assay with HCC 2998; 60 nM with MOLT-4; 160 nM in the assay with U-251; 600 nM with SN12C; 280 nM with SF-539. The GI50 worked out at 260 nM in the assay on DU-145 and 350 nM with HOP-62. In addition, the inhibition entry in [1] was “Active”.
For `COc1cc2cnc3c(c2cc1OC)Cc1c-3cc2c(c1CN1CCCC1)OCO2`, the GI50 with OVCAR-3 stood at 730 nM; in the assay with HCT-116 it was 640 nM; with MDA-MB-435, 2500 nM; in the assay with UACC-62, 6700 nM; in the assay with SN12C, 4400 nM; in the assay with SF-539, 1900 nM. Besides, the figures for the GI50 in the assay on DU-145 and with HOP-62 were 730 nM and 1200 nM, respectively. In addition, in [1], the inhibition result was “Active”.
As to `CC[C@@]1(O)C(=O)OCc2c1cc1n(c2=O)Cc2cc3ccccc3nc2-1` [CAMPTOTHECIN], the concentration for 50% growth inhibition (GI50) in the assay with HCT-116 came out at 30 nM; in the assay with MDA-MB-435, 40 nM; in the assay on UACC-62 it was 10 nM; in the assay with SN12C it was 20 nM; in the assay on SF-539, 10 nM; in the assay with DU-145, 10 nM. This molecule had a GI50 in the assay with HOP-62 of 10 nM.
Regarding `COc1cc2cnc3c(c2cc1OC)Cc1cc2c(cc1-3)OCO2`, the concentration for 50% growth inhibition (GI50) with HCT-116 was over 100000 nM; in the assay with MDA-MB-435, under 10 nM; with UACC-62, under 10 nM; with SN12C, over 100000 nM; in the assay with SF-539, under 10 nM; with DU-145, 28 nM. Further, the GI50 in the assay with HOP-62 came to 72 nM. Further, the inhibition entry in [1] is “Active”.
Turning to `COc1cc2cnc3c(c2cc1OC)Cc1c-3cc2c(c1CN(C)C)OCO2`, the 50% growth inhibitory concentration (GI50) worked out at 1400 nM with OVCAR-3; 1500 nM in the assay with HCT-116; 16000 nM in the assay on MDA-MB-435; 12000 nM with UACC-62; 13000 nM in the assay with SN12C; 14000 nM in the assay on SF-539. In addition, the GI50 in the assay on DU-145 came out at 1600 nM; in the assay with HOP-62, 6700 nM. Besides, in assay [1], the inhibition entry was “Active”.
In the case of `COc1cc2c3c(n(C)c(=O)c2cc1OC)-c1cc2c(cc1C3=O)OCO2`, the concentration for 50% growth inhibition (GI50) in the assay on HCT-116 was 35000 nM; in the assay on MDA-MB-435, 96000 nM; with UACC-62, 4200 nM; with SN12C, 68000 nM; with SF-539, 41000 nM; in the assay on DU-145 it was 37000 nM. Moreover, growth with HOP-62 was halved (GI50) at 1300 nM. Moreover, the inhibition result in [1] was “Active”.
As for `COc1cc2cnc3c(c2cc1OC)Cc1c-3cc2c(c1CN1CCN(C)CC1)OCO2`, in assay [1], the inhibition entry was “Active”.
Turning to `COc1cc2cnc3c(c2cc1OC)Cc1c-3cc2c(c1CN1CCOCC1)OCO2`, the concentration for 50% growth inhibition (GI50) came out at 1700 nM with OVCAR-3; 1400 nM in the assay on HCT-116; 100000 nM with UACC-62; 2300 nM in the assay with SN12C; 1800 nM in the assay on SF-539; 1900 nM in the assay on DU-145. The 50% growth inhibitory concentration (GI50) with HOP-62 amounted to 2100 nM.
Consider `COc1cc2cnc3c(c2cc1OC)Cc1c-3cc2c(c1CN(C)CCN(C)C)OCO2`, for which the GI50 in the assay on OVCAR-3 was 7400 nM; with HCT-116, 1900 nM; in the assay on UACC-62 it was 730 nM; with SN12C it was over 100000 nM; in the assay with SF-539 it was 11000 nM; in the assay with DU-145, 3400 nM. The 50% growth inhibitory concentration (GI50) with HOP-62 is 1500 nM. Further, in [1], the inhibition entry was “Active”.
